In series [1] the test system is P. falciparum W2. The settings on record: read-out: IC50 against P. falciparum W2; cultured malaria parasites; cited from earlier work.
Series [2] deals with falcipain-2. The settings on record: read-out: IC50 against falcipain-2; cited from earlier work.
The nature of series [3]: DPPH radical scavenging assay. The settings on record: 37 °C, 30 min, 517 nm, n = 3. The method in brief:
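Ethanolic DPPH (300 µM before mixing) was combined with test solution (0.5 mg/mL before mixing) and held at 37 °C for 30 min, then read at 517 nm. % radical scavenging was taken relative to a DMSO control. IC50 is the concentration removing 50% of the initial DPPH, fitted by kinetics software. N-acetyl-L-cysteine standard; 3 replicates.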

Series [4] can be described thus: Cytotoxicity assay. The class given is cell-based. As to conditions: human, HeLa cells. The method in brief:
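HeLa cells grown in DMEM with 5 mM L-glutamine, 10% FBS and penicillin/streptomycin/fungizone, then exposed to the test agent for 24 h in 96-well plates. A resazurin reagent was added and the resorufin formed by surviving cells was read by fluorescence (Ex 560/Em 590). Triplicate wells; emetine as positive control.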

The subject of series [5] is HIV-1 IN. As to conditions: by chelating the active site Mg2+ cofactor; cited from earlier work.
Series [6] relates to T.b. brucei. Kind of series: Trypanosoma brucei assay. The class given is cell-based. As to conditions: 48 h, read-out: Antitrypanosomal IC50. The method in brief:
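In vitro T. b. brucei cultures in 96-well plates were exposed to the test agent for 48 h; the extract was screened at 25 µg/mL unless otherwise stated. Surviving parasites were counted by adding a resazurin reagent and reading resorufin fluorescence (Ex 560/Em 590). Pentamidine reference; triplicate wells; IC50 from dose-response data.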

Series [7] deals with Trypanosoma brucei. The settings on record: cited from earlier work.

The text below walks through data of paper PMC11303703 (Scientific Reports, 2024).

Broadly, the IC50 is the concentration that gives 50% inhibition. `O=C(O)c1c(O)ccc(O)c1O` [2,3,6-trihydroxy benzoic acid]: the IC50 in series [1] was 16.5 ± 0.47 µM; in series [2] it was 35.4 ± 22.4 µM.
For the compound `COC(=O)c1c(O)ccc(O)c1O` [2,3,6-trihydroxy methyl benzoate], the half-inhibitory concentration (IC50) in series [1] is 13 ± 1.63 µM; in series [2], 6.09 ± 0.87 µM.
With `CC(=O)N[C@@H](CS)C(=O)O` [N-acetyl-L-cysteine], the “Antioxidant IC50” value in series [3] was determined as 14.1 ± 0.1 µg/mL.
For `CC[C@H]1CN2CCc3cc(OC)c(OC)cc3[C@@H]2C[C@@H]1C[C@H]1NCCc2cc(OC)c(OC)cc21` [emetine], in series [4], the IC50 at 24 h was 0.045 ± 0.01 µM.
Regarding `COC(=O)c1cc(O)c(O)c(O)c1` [methyl gallate, Methyl gallate], the “HIV-1 IN inhibition” value in series [5] is listed as “inhibits HIV-1 IN”.
For the compound `N=C(N)c1ccc(OCCCCCOc2ccc(C(=N)N)cc2)cc1` [pentamidine], the IC50 in series [6] worked out at 0.000782 ± 6e-06 µM.
With epigallocatechin-3-gallate, the “activity against Trypanosoma brucei” value in series [7] was “active against Trypanosoma brucei”.
